Source: ChEMBL document CHEMBL1138917, “FK506-binding protein ligands: structure-based design, synthesis, and neurotrophic/neuroprotective properties of substituted 5,5-dimethyl-2-(4-thiazolidine)carboxylates” (2006)
The source made the active and inactive calls. The calls are words filed in the database; no cut-off is given here.

Key:
[1] = biological target: T1, Peptidyl-prolyl cis-trans isomerase FKBP4 (Homo sapiens) (UniProt Q02790); test: Increase in neurite outgrowth in chick embryo dorsal root ganglion at 1 pM in presence of NGF; assay type: functional, tissue-based; conditions: Gallus gallus, target entry is the homologue from another species
T1 sequence (whole entry): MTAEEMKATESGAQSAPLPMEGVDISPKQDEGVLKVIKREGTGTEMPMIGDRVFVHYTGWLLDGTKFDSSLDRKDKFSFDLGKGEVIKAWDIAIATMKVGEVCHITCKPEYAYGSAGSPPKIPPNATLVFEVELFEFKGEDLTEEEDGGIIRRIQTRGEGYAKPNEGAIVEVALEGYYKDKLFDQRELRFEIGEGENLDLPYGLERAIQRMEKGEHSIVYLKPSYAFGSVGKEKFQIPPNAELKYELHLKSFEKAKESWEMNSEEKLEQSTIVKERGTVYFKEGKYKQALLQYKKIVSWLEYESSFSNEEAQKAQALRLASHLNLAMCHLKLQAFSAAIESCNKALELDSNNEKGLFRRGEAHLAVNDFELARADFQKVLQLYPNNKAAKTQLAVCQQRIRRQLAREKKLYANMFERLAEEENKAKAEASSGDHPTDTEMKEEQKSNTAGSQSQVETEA
Outline: (§1)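 DRGs from 8-day chick embryos, on rat tail collagen-coated flasks, 5-6 per flask; after 1 h attachment at 37 °C, 5% CO2, treated with compound plus 0.15 ng/mL NGF in DMEM for 48 h. DMSO stock 1 mM, final DMSO below 10^-7 M. Phase-contrast scoring of neurite number and length, averaged over 15-18 ganglia; NGF-only controls; one-way ANOVA with Student-Newman-Keuls.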

[2] = biological target: T1, Peptidyl-prolyl cis-trans isomerase FKBP4 (Homo sapiens); test: Increase in neurite outgrowth in chick embryo dorsal root ganglion at 100 pM in presence of NGF; assay type: functional, tissue-based; conditions: Gallus gallus, target entry is the homologue from another species; outline: as §1
Mus musculus [3] = test: Neuroprotective activity against 6-OHDA-induced Kunming mouse peripheral sympathetic nerve injury measured as norepinephrine content in submandibular gland at 10 mg/kg, sc; assay type: functional; conditions: route subcutaneous
Outline: (§2)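 Adult female Kunming mice, 22 g, lesioned with 6-OHDA 8 mg/kg i.p.; compound given s.c. 4 h before lesion and daily for 4 further days; vehicle controls. Killed 2 weeks after last dose; both submandibular glands weighed and homogenized with 3,4-dihydroxybenzylamine internal standard, centrifuged 30 min; norepinephrine in supernatant by HPLC-ECD, µg/g wet weight; mean ± SEM.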

[4] = biological target: T1, Peptidyl-prolyl cis-trans isomerase FKBP4 (Homo sapiens); test: Increase in neurite outgrowth in chick embryo dorsal root ganglion in presence of NGF; assay type: functional, tissue-based; conditions: Gallus gallus, target entry is the homologue from another species; outline: as §1
[5] = biological target: T1, Peptidyl-prolyl cis-trans isomerase FKBP4 (Homo sapiens); test: Decrease in neurite outgrowth in chick embryo dorsal root ganglion at 1 nM in presence of NGF; assay type: functional, tissue-based; conditions: Gallus gallus, target entry is the homologue from another species; outline: as §1
[6] = biological target: T1, Peptidyl-prolyl cis-trans isomerase FKBP4 (Homo sapiens); test: Increase in neurite outgrowth in chick embryo dorsal root ganglion in absence of NGF; assay type: functional, tissue-based; conditions: Gallus gallus, target entry is the homologue from another species
Mus musculus [7] = test: Neuroprotective activity against 6-OHDA-induced Kunming mouse peripheral sympathetic nerve injury measured as norepinephrine content in submandibular gland at 2 mg/kg, sc; assay type: functional; conditions: route subcutaneous; outline: as §2

| Compound | Activity [1] | Activity [2] | further results |
| --- | --- | --- | --- |
| CC(C)(C)C(=O)C(=O)N1[C@H](C(=O)OCCCc2ccccc2)CSC1(C)C | Active | Active | – |
| C=CCCCCCCCCOC(=O)[C@@H]1CSC(C)(C)N1C(=O)C(=O)C(C)(C)C | Active | Active | – |
| CCC(C)(C)C(=O)C(=O)N1[C@H](C(=O)OC/C=C/c2ccccc2)CSC1(C)C | Active | Active | – |
| CC(C)(C)C(=O)C(=O)N1[C@H](C(=O)OCCCc2cccnc2)CSC1(C)C | Active | Active | Activity (Mus musculus [3]): 2.31 µg/g; Activity [4]: Dose-dependent effect; Activity [5]: Active; Activity [6]: inactive |
| C=CC[C@@H]1/C=C(\C)C[C@H](C)C[C@H](OC)[C@H]2O[C@@](O)(C(=O)C(=O)N3CCCC[C@H]3C(=O)O[C@H](/C(C)=C/[C@@H]3CC[C@@H](O)[C@H](OC)C3)[C@H](C)[C@@H](O)CC1=O)[C@H](C)C[C@@H]2OC [TACROLIMUS ANHYDROUS] | – | – | Activity (Mus musculus [7]): 2.33 µg/g |
| CCCCCCC(=O)C(=O)N1[C@H](C(=O)OCCc2ccccc2Cl)CSC1(C)C | Active | Active | – |
| CCCCCCC(=O)C(=O)N1[C@H](C(=O)OCCCc2ccccc2)CSC1(C)C | Active | Active | – |
